Test results: ChEMBL document CHEMBL2086318, “Synthesis and in vitro antimycobacterial activity of 2-methoxybenzanilides and their thioxo analogues” (Eur J Med Chem, 2012)
Converted amounts (≈) assume the structure as drawn.

Key:
HepG2 = test: Cytotoxicity against human HepG2 cells after 24 hrs by CellTiter assay; format: cell-based; conditions: HepG2, 24 h
Outline: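 Hep G2 cells (passage 12), 10,000 per well in MEM with 1% glutamine, 10% FBS and 1% nonessential amino acids, preincubated 24 h at 37 °C, 5% CO2. Compounds dissolved in DMSO, tested at eight concentrations in quadruplicate for 24 h at 37 °C. MTS-type reagent added for 1.5 h, absorbance read at 490 nm. IC50 = concentration reducing viability to 50% of control.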

Mycobacterium avium [1] = test: Antimycobacterial activity against Mycobacterium avium My 330/88 after 21 days by micromethod; format: functional; conditions: My 330/88, 504 h
[2] = system: Mycobacterium tuberculosis; test: Antimycobacterial activity against Mycobacterium tuberculosis My 331/88 after 21 days by micromethod; format: functional; conditions: My 331/88, 504 h
Outline: (§1)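 MIC by micromethod at 37 °C, read after 14 and 21 days. Inocula were M. tuberculosis My 331/88 at 10^-3 dilution and M. avium My 330/88 at 10^-5 dilution. Compounds added in DMSO across 1000, 500, 250, 125, 62.5, 32, 16, 8, 4, 2, 1 and 0.5; isoniazid standard in sterile water. MIC taken as the lowest concentration inhibiting growth.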

Mycobacterium kansasii [3] = test: Antimycobacterial activity against Mycobacterium kansasii My 6509/96 clinical isolate after 21 days by micromethod; format: functional; conditions: My 6509/96, 504 h
[4] = system: Mycobacterium tuberculosis; test: Antimycobacterial activity against Mycobacterium tuberculosis My 331/88 after 14 days by micromethod; format: functional; conditions: My 331/88, 336 h; outline: as §1
Mycobacterium kansasii [5] = test: Antimycobacterial activity against Mycobacterium kansasii My 6509/96 clinical isolate after 14 days by micromethod; format: functional; conditions: My 6509/96, 336 h
Mycobacterium kansasii [6] = test: Antimycobacterial activity against Mycobacterium kansasii My 6509/96 clinical isolate after 7 days by micromethod; format: functional; conditions: My 6509/96, 168 h
Mycobacterium kansasii [7] = test: Antimycobacterial activity against Mycobacterium kansasii My 235/80 after 14 days by micromethod; format: functional; conditions: My 235/80, 336 h
[8] = target: T1, Isocitrate lyase (Mycobacterium tuberculosis) (UniProt P9WKK7); test: Inhibition of Mycobacterium tuberculosis H37Rv isocitrate lyase expressed in Escherichia coli BL21(DE3) using (+)-potassium Ds-threo-isocitrate as substrate assessed as glyoxylate phenyl hydrazone formation at 100 umol/L by spectrophotometry
T1 sequence (whole entry): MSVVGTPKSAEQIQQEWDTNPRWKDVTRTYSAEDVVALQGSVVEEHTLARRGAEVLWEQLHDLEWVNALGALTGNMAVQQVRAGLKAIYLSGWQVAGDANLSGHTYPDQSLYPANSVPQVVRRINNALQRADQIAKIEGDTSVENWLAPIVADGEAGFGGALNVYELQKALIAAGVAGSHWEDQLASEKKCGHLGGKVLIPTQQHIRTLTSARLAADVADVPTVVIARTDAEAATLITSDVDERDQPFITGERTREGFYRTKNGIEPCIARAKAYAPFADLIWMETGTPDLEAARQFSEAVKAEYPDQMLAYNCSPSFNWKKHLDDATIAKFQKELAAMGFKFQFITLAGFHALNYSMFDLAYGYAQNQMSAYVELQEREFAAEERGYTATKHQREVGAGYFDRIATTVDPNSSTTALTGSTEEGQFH

Mycobacterium kansasii [9] = test: Antimycobacterial activity against Mycobacterium kansasii My 235/80 after 21 days by micromethod; format: functional; conditions: My 235/80, 504 h
Mycobacterium kansasii [10] = test: Antimycobacterial activity against Mycobacterium kansasii My 235/80 after 7 days by micromethod; format: functional; conditions: My 235/80, 168 h
[11] = Selectivity ratio of IC50 for human HepG2 cells to MIC for Mycobacterium tuberculosis My 331/88 after 14 days; format: functional
Outline: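 HepG2 cells (passage 12) at 10,000 cells/well in MEM with 10% FBS, 1% glutamine and 1% nonessential amino acids, pre-incubated 24 h at 37 °C, 5% CO2. Compounds in DMSO at eight concentrations in quadruplicate for 24 h. MTS-type reagent added for 1.5 h, absorbance at 490 nm. IC50 from curve fit. SI = IC50 / 14-day MIC against M. tuberculosis 331/88.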

Mycobacterium avium [12] = test: Antimycobacterial activity against Mycobacterium avium My 330/88 after 14 days by micromethod; format: functional; conditions: My 330/88, 336 h

| Structure (SMILES) | IC50 (HepG2) [µM] | MIC (Mycobacterium avium [1]) [µM] | MIC [2] [µM] | MIC (Mycobacterium kansasii [3]) [µM] | MIC [4] [µM] | MIC (Mycobacterium kansasii [5]) [µM] | MIC (Mycobacterium kansasii [6]) [µM] | MIC (Mycobacterium kansasii [7]) [µM] | inhibition [8] [%] | MIC (Mycobacterium kansasii [9]) [µM] | MIC (Mycobacterium kansasii [10]) [µM] | Selectivity ratio [11] | MIC (Mycobacterium avium [12]) [µM] |
| --- | --- | --- | --- | --- | --- | --- | --- | --- | --- | --- | --- | --- | --- |
| COc1cc(Cl)ccc1C(=S)Nc1cccc(C(F)(F)F)c1 | 1.81 | 32 (≈ 11.1 µg/mL) | 8 (≈ 2.77 µg/mL) | 32 (≈ 11.1 µg/mL) | 4 (≈ 1.38 µg/mL) | 32 (≈ 11.1 µg/mL) | 16 (≈ 5.53 µg/mL) | 32 (≈ 11.1 µg/mL) | 23 | 32 (≈ 11.1 µg/mL) | 16 (≈ 5.53 µg/mL) | 0.45 | 32 (≈ 11.1 µg/mL) |
| COc1cc(Cl)ccc1C(=S)Nc1ccc(Br)cc1 | 3.55 | 62.5 (≈ 22.3 µg/mL) | 16 (≈ 5.71 µg/mL) | 62.5 (≈ 22.3 µg/mL) | 4 (≈ 1.43 µg/mL) | 32 (≈ 11.4 µg/mL) | 16 (≈ 5.71 µg/mL) | 62.5 (≈ 22.3 µg/mL) | 27 | 62.5 (≈ 22.3 µg/mL) | 32 (≈ 11.4 µg/mL) | 0.89 | 16 (≈ 5.71 µg/mL) |
| COc1cc(Cl)ccc1C(=S)Nc1cccc(Cl)c1 | 11.7 | 16 (≈ 5 µg/mL) | 16 (≈ 5 µg/mL) | 32 (≈ 9.99 µg/mL) | 4 (≈ 1.25 µg/mL) | 32 (≈ 9.99 µg/mL) | 16 (≈ 5 µg/mL) | 32 (≈ 9.99 µg/mL) | 20 | 32 (≈ 9.99 µg/mL) | 16 (≈ 5 µg/mL) | 2.92 | 16 (≈ 5 µg/mL) |
| COc1cc(Cl)ccc1C(=S)Nc1ccc(Cl)c(Cl)c1 | 6.5 | 32 (≈ 11.1 µg/mL) | 8 (≈ 2.77 µg/mL) | 32 (≈ 11.1 µg/mL) | 2 (≈ 0.693 µg/mL) | 32 (≈ 11.1 µg/mL) | 16 (≈ 5.55 µg/mL) | 32 (≈ 11.1 µg/mL) | 17 | 62.5 (≈ 21.7 µg/mL) | 16 (≈ 5.55 µg/mL) | 3.25 | 32 (≈ 11.1 µg/mL) |
| COc1cc(Cl)ccc1C(=O)Nc1cccc(C(F)(F)F)c1 | – | 125 (≈ 41.2 µg/mL) | 250 (≈ 82.4 µg/mL) | 125 (≈ 41.2 µg/mL) | 250 (≈ 82.4 µg/mL) | 125 (≈ 41.2 µg/mL) | 125 (≈ 41.2 µg/mL) | 250 (≈ 82.4 µg/mL) | – | 250 (≈ 82.4 µg/mL) | 125 (≈ 41.2 µg/mL) | – | 125 (≈ 41.2 µg/mL) |
| COc1ccc(Cl)cc1C(=O)Nc1cccc(Br)c1 | – | 62.5 (≈ 21.3 µg/mL) | 125 (≈ 42.6 µg/mL) | 62.5 (≈ 21.3 µg/mL) | 125 (≈ 42.6 µg/mL) | 62.5 (≈ 21.3 µg/mL) | 62.5 (≈ 21.3 µg/mL) | 62.5 (≈ 21.3 µg/mL) | – | 62.5 (≈ 21.3 µg/mL) | 62.5 (≈ 21.3 µg/mL) | – | 62.5 (≈ 21.3 µg/mL) |
| COc1ccc(Cl)cc1C(=S)Nc1cccc(C(F)(F)F)c1 | – | 32 (≈ 11.1 µg/mL) | 16 (≈ 5.53 µg/mL) | 16 (≈ 5.53 µg/mL) | 16 (≈ 5.53 µg/mL) | 16 (≈ 5.53 µg/mL) | 8 (≈ 2.77 µg/mL) | 16 (≈ 5.53 µg/mL) | – | 16 (≈ 5.53 µg/mL) | 8 (≈ 2.77 µg/mL) | – | 32 (≈ 11.1 µg/mL) |
| COc1cc(Cl)ccc1C(=O)Nc1ccc(Cl)cc1 | – | 32 (≈ 9.48 µg/mL) | 125 (≈ 37 µg/mL) | 62.5 (≈ 18.5 µg/mL) | 125 (≈ 37 µg/mL) | 16 (≈ 4.74 µg/mL) | 8 (≈ 2.37 µg/mL) | 16 (≈ 4.74 µg/mL) | – | 62.5 (≈ 18.5 µg/mL) | 8 (≈ 2.37 µg/mL) | – | 8 (≈ 2.37 µg/mL) |
| COc1cc(Cl)ccc1C(=S)Nc1ccc(Cl)cc1 | 2.93 | 32 (≈ 9.99 µg/mL) | 16 (≈ 5 µg/mL) | 62.5 (≈ 19.5 µg/mL) | 4 (≈ 1.25 µg/mL) | 32 (≈ 9.99 µg/mL) | 16 (≈ 5 µg/mL) | 62.5 (≈ 19.5 µg/mL) | 39 | 62.5 (≈ 19.5 µg/mL) | 32 (≈ 9.99 µg/mL) | 0.73 | 32 (≈ 9.99 µg/mL) |
| COc1cc(Cl)ccc1C(=S)Nc1cccc([N+](=O)[O-])c1 | – | 16 (≈ 5.16 µg/mL) | 16 (≈ 5.16 µg/mL) | 32 (≈ 10.3 µg/mL) | 8 (≈ 2.58 µg/mL) | 16 (≈ 5.16 µg/mL) | 8 (≈ 2.58 µg/mL) | 32 (≈ 10.3 µg/mL) | – | 62.5 (≈ 20.2 µg/mL) | 32 (≈ 10.3 µg/mL) | – | 16 (≈ 5.16 µg/mL) |
| COc1ccc(Cl)cc1C(=O)Nc1ccc(Br)cc1 | – | 32 (≈ 10.9 µg/mL) | 16 (≈ 5.45 µg/mL) | 62.5 (≈ 21.3 µg/mL) | 16 (≈ 5.45 µg/mL) | 62.5 (≈ 21.3 µg/mL) | 32 (≈ 10.9 µg/mL) | 62.5 (≈ 21.3 µg/mL) | – | 62.5 (≈ 21.3 µg/mL) | 62.5 (≈ 21.3 µg/mL) | – | 16 (≈ 5.45 µg/mL) |
| COc1cc(Cl)ccc1C(=O)Nc1ccc(Cl)c(Cl)c1 | – | 125 (≈ 41.3 µg/mL) | 125 (≈ 41.3 µg/mL) | 125 (≈ 41.3 µg/mL) | 125 (≈ 41.3 µg/mL) | 125 (≈ 41.3 µg/mL) | 125 (≈ 41.3 µg/mL) | 125 (≈ 41.3 µg/mL) | – | 125 (≈ 41.3 µg/mL) | 125 (≈ 41.3 µg/mL) | – | 125 (≈ 41.3 µg/mL) |
| COc1ccc(Cl)cc1C(=O)Nc1cccc([N+](=O)[O-])c1 | – | 250 (≈ 76.7 µg/mL) | 125 (≈ 38.3 µg/mL) | 125 (≈ 38.3 µg/mL) | 125 (≈ 38.3 µg/mL) | 125 (≈ 38.3 µg/mL) | 125 (≈ 38.3 µg/mL) | 125 (≈ 38.3 µg/mL) | – | 125 (≈ 38.3 µg/mL) | 125 (≈ 38.3 µg/mL) | – | 250 (≈ 76.7 µg/mL) |
| COc1ccc(Cl)cc1C(=S)Nc1ccc(Cl)cc1 | – | 32 (≈ 9.99 µg/mL) | 16 (≈ 5 µg/mL) | 32 (≈ 9.99 µg/mL) | 16 (≈ 5 µg/mL) | 16 (≈ 5 µg/mL) | 16 (≈ 5 µg/mL) | 32 (≈ 9.99 µg/mL) | – | 62.5 (≈ 19.5 µg/mL) | 8 (≈ 2.5 µg/mL) | – | 32 (≈ 9.99 µg/mL) |
| NNC(=O)c1ccncc1 [ISONIAZID] | – | 250 (≈ 34.3 µg/mL) | 0.5 (≈ 0.0686 µg/mL) | 4 (≈ 0.549 µg/mL) | 0.5 (≈ 0.0686 µg/mL) | 4 (≈ 0.549 µg/mL) | 4 (≈ 0.549 µg/mL) | 200 (≈ 27.4 µg/mL) | – | 250 (≈ 34.3 µg/mL) | > 250 | – | 200 (≈ 27.4 µg/mL) |
